From PubChem BioAssay
Sampled rows, rich in hits. Any-hit rate of the full collection: about 2%.
HCV NS3 hel inh = inhibitors of Hepatitis C virus NS3 helicase. NS3 helicase DNA unwinding, Cy5 molecular beacon fluorescence. inhibition, % at 10.9 µM. hit rate 0.56% among 290,000;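 active = inhibition above the mean of all tested compounds plus 3 SD, set per campaign, cut at about 35% in these data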;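 also: 0% = DMSO wells and 100% = thioflavine S control wells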
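Assay system: hepatitis C virus NS3 helicase domain fragment enzyme. Also added: annealed dual-labelled DNA beacon duplex, ATP-started. Timing: 1 h reaction at 25 °C, ATP-initiated. Technique: Cy5 fluorescence at 0 and 60 min, beacon hairpin quenching. Evaluation: % inhibition of unwinding. Replication: one well per compound.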
FID counter = counter-screen for HCV NS3 helicase inhibitors: DNA intercalator displacement; DNA fluorescent intercalator displacement, fluorescence; inhibition, % at 7.9 µM; hit rate 0.17% among 290,000; in the data active = inhibition above about 37%;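 also: 0% = vehicle and 100% = reference compound; higher means more ethidium bromide displaced from hairpin DNA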
eIF4H FP inh = inhibitors of RNA binding by human eIF4H; Q15056; eIF4H fluorescence polarization binding assay; inhibition, % at 35 µM; hit rate 0.94% among 290,000; AID 2012;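 also: calls also rest on retests at 20 µM and on dose response follow-up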
MLLE-PAM2 inh = blocks PAM2 peptide binding to the PABP1 MLLE domain. P11940. GST-MLLE / FITC-PAM2 fluorescence polarization. inhibition, % at 20 µM. hit rate 0.36% among 360,000. AID 588489; in the data active = inhibition above about 35%, passing the limit was not always enough;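 also: plate controls were DMSO wells with GST-MLLE for no effect and wells lacking GST-MLLE protein for full effect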
Target sequence (P11940 whole entry, looked up, the tested form may be a part): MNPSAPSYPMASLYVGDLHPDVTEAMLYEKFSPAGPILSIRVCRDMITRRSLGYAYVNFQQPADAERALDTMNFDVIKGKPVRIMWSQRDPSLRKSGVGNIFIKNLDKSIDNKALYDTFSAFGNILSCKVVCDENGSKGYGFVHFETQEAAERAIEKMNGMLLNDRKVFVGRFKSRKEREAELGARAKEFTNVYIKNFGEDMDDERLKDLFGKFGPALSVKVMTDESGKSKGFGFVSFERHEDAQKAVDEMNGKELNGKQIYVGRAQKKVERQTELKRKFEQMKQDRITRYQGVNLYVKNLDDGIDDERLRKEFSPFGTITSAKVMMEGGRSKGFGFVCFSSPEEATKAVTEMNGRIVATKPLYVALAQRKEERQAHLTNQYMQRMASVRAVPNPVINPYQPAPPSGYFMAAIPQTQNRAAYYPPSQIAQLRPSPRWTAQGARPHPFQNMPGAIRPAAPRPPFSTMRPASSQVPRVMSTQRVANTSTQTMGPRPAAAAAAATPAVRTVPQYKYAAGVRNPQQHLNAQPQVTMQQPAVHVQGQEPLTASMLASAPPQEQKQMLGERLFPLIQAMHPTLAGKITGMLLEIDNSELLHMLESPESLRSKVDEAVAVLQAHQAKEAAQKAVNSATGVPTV
PABP FP inh = blocks human PABP binding to poly(A) RNA; fluorescence polarization; inhibition, % at 35 µM; hit rate 1% among 290,000; AID 2014;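 also: calls also rest on retests at 20 µM and on dose response follow-up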
HCV core dimer = HCV core protein dimerization inhibition; TR-FRET GST/Flag-core106 dimerization, 1536-well; inhibition, % at 5 µM; hit rate 0.33% among 300,000; AID 1899;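 active = inhibition above the mean of all tested compounds plus 3 SD, set per screening campaign, cut at about 45% in these data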
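Material: Tagged HCV core106 pair (GST and Flag) | Amount: GST-core106 13.5 nM, Flag-core106 17 nM | Medium: KF-containing HEPES buffer, pH 7.45, DTT, CHAPS, BSA | Reagent: Eu donor and XL665 acceptor anti-tag antibodies | Schedule: 4 h at 22.5 °C | Technique: Time-resolved FRET, ex 340 nm, em 617 and 671 nm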
* marks the source's active call; other numbers are inactive results; ? = inconclusive; . = not tested or not shown; + = active, no number. Unless noted, no rule for the calls is given here.

SMILES | HCV NS3 hel inh | FID counter | eIF4H FP inh | MLLE-PAM2 inh | PABP FP inh | HCV core dimer
Cc1cc(NC(=O)CSc2nc3cc(Cl)ccc3s2)no1 | 6.6 | -0.4 | -7.6 | -0.6 | -2.7 | 1.1
O=c1[nH]c2cc3c(cc2cc1CN(Cc1nnnn1CC1CCCO1)C1CCCC1)OCO3 (stereo unspecified) | -0.9 | -5.3 | 75.5 | 64.5* | 64.8* | 12.2
Cc1ccc(N(C(C)C(=O)Nc2ccc(S(=O)(=O)N3CCOCC3)cc2)S(C)(=O)=O)cc1 (stereo unspecified) | 2.5 | -27.2 | ? | 9.1 | 11.4* | 1.1
C[C@@H]1CN([C@@H](C)CO)C(=O)CCCn2nncc2CO[C@@H]1CN(C)C(=O)Nc1ccc(C(C)(C)C)cc1 | . | . | . | -3.9 | . | .
COc1ccccc1-c1cc(C(=O)N/N=C/c2ccc(C)s2)c2ccccc2n1 | 0.2 | -12.7 | 3.5 | 0.5 | 0.2 | 37.2
CC(C)CN(CC(C)C)C1=N/C(=C\c2ccco2)C(=O)N1c1ccccc1 | 34.8 | -11.8 | 69.2 | -49.8 | 53.2* | 1.7
CCC(=O)N1CCc2nc(-c3ccccc3)sc2C1 | 0.2 | -12.4 | 1.9 | -11.0 | 15.7 | 0.6
O=Cc1c(Cl)[nH]c(=O)n1-c1ccccc1 | 4.7 | 6.9 | 4.0 | 5.2 | 53.2* | .
Cc1cc[n+](-c2[nH]c(=O)sc2/C=N/N=C(\[O-])c2ccncc2)cc1C | 25.9 | -12.2 | 29.6 | 29.1 | 10.4 | -12.3
COc1ccc(/C=C2\Sc3ccc(C(=O)N4CCCC4)cc3N(C)C2=O)cc1OC | -10.1 | -54.5 | . | 38.2* | . | -3.3
CC(C)(C)c1ccc(OCCCC(=O)Nc2nnc(C3CC3)s2)cc1 | . | . | . | 3.1 | . | .
O=C(O)c1ccc(O)c(N2C(=O)Nc3ccccc3N2O)c1 | -3.5 | -4.0 | 53.4* | -10.1 | 6.5* | -13.3
CCCCCNc1nc(N2CCCC2)c2c(c1C#N)CCN(C)C2 | -70.9 | 14.3 | 59.4* | 26.6 | 57.0* | -6.5
CC1=CC(=O)Nc2ncccc2O1 | . | . | . | 12.5 | . | .
O=C(c1ccccn1)N1CCCC(N2CCN(c3ccccc3)CC2)C1 (stereo unspecified) | 0.8 | -9.5 | -1.5 | 8.4 | 9.6 | -4.6
CC(=O)/C(N=Nc1nc2c([nH]1)c(=O)n(C)c(=O)n2C)=C(\C)O | 25.9 | -27.8 | 18.1 | 54.7* | 0.5 | 9.3
Cc1cccc(CCNC(=O)CCS(=O)(=O)c2cc3c(cc2Cl)NC(=O)CO3)c1 | 0.0 | -14.6 | -5.4 | 12.9 | 13.0 | -4.3
CC(=O)c1ccc(Cc2ccc(C(C)=O)s2)s1 | . | . | . | 28.7 | . | .
Cc1ccc(S(=O)(=O)c2c(N)n(/N=C/c3ccco3)c3nc4ccccc4nc23)cc1 | 2.6 | -2.3 | 69.1* | -17.4 | 93.9* | 17.8
CCn1c(SCc2nc3sc(C(=O)O)c(C)c3c(=O)[nH]2)nc2ccccc21 | 7.3 | -30.2 | 83.3* | -30.2 | 80.4* | -4.9
CCCn1c(=O)c2sccc2n2c(CCCC(=O)NCc3ccco3)nnc12 | 13.9 | -19.5 | 78.4* | -1.1 | 33.4* | 10.1
CCCS(=O)(=O)NC(=O)C1(C)CCN(C(=O)CSc2ccccc2)C1 (stereo unspecified) | . | . | . | 2.6 | . | .
Cc1sc2ncnc(Nc3ccccc3)c2c1C | 5.7 | -6.7 | -1.6 | 3.1 | -5.2 | -5.5
CCCCn1c(N)c(N(CCOC)C(=O)CSc2nnc(-c3ccco3)n2CC)c(=O)[nH]c1=O | . | . | . | -1.0 | . | .
CC1CCN(CC(O)COC2CC(C)CC(C)(C)C2)CC1 (stereo unspecified) | . | . | . | 1.4 | . | 2.4
SMILES | HCV NS3 hel inh | FID counter | eIF4H FP inh | MLLE-PAM2 inh | PABP FP inh | HCV core dimer
Cc1cc(=O)n2nc(N3CCCC(C(=O)NCCCN4C(C)CCCC4C)C3)sc2n1 (stereo unspecified) | . | . | . | 1.3 | . | .
Cc1c(C(=O)OCC[N+]2(C)CCCCC2)oc2ccccc12 | -7.8 | 14.7 | 3.5 | -103.3 | 54.6* | -1.8
COCCNC(=O)COc1ccc(C)cc1C(=O)c1cc(C#N)c(=O)n(C2CC2)c1 | 7.4 | -6.0 | + | -12.8 | 54.2* | -1.1
O=S(=O)(c1ccc(NC(=S)N2CCCCC2CO)cc1)N1CCOCC1 (stereo unspecified) | . | . | . | 24.2 | . | .
CN1CCN(c2ccc(Nc3ccnc4cc(Cl)ccc34)cc2)CC1 | 23.9 | 82.9* | -12.9 | 19.2 | 20.7 | -6.3
O=S(=O)(NC(=S)NC1CCCCC1)c1ccccc1 | -2.1 | -4.9 | -1.1 | 37.4* | -8.7 | -4.2
CCOC(=O)CCCCC(=O)c1[nH]c(=O)[nH]c1CSc1nc(-c2ccccc2)c(C#N)c(=O)[nH]1 | 13.8 | -20.7 | -0.3 | 40.3* | 23.6 | -1.5
CCOc1cc2c(C#N)c(N3CCCCC3)nc(N)c2c(N)n1 | 6.2 | -8.0 | 127.2 | -36.9 | 119.8 | 9.8
COC(=O)c1cc(C(=O)OC)cc(-n2c(C)cc(C(=O)CC#N)c2C)c1 | 26.4 | -21.7 | 59.2* | -2.9 | 87.3* | 12.6
ONc1cccnc1-n1nc(C(F)(F)F)cc1C(F)(F)F | -2.8 | -7.1 | 63.6* | . | 25.3 | -4.5
COc1ccccc1/C=c1\sc2nc(-c3cccs3)nn2c1=O | 14.0 | -14.4 | . | . | . | .
CCc1ccc(/C=C2\SC(=S)N(CCCC(=O)N(CCO)c3ccccc3)C2=O)cc1 | . | . | . | -19.6 | . | .
Cc1cc(NC(=O)c2cc(-c3ccncc3)nc3c(C)cccc23)no1 | -3.0 | -23.3 | -1.2 | -8.6 | 2.9 | 54.1*
CCCC(=O)Nc1cccc2c1CCCC2 | -2.1 | 3.2 | -0.3 | -2.9 | -5.7 | -6.2
O=C(NC(=S)Nc1ccc2c(c1)C(=O)c1ccccc1C2=O)c1ccc(F)cc1 | 10.5 | 2.4 | 70.4 | . | 10.1* | -6.1
C=CCn1c(NC(=O)c2ccc(Br)o2)c(S(=O)(=O)c2ccccc2)c2nc3ccccc3nc21 | 4.3 | -7.3 | ? | -42.5 | 55.3* | 12.6
O=C(c1ccc(Cl)s1)N1CCN(S(=O)(=O)c2ccc(Cl)cc2)CC1 | . | . | . | -3.9 | . | .
O=C1c2c(O)cccc2Cc2cccc(O)c21 | . | . | . | 46.2* | . | 58.5*
CCCCCCCNC1=CC(=O)CC(c2ccco2)C1 (stereo unspecified) | 33.0 | -28.4 | 93.1* | -13.3 | 84.1* | 38.5
CC(C)Nc1ccc(Nc2ccnc3cc4ccccc4cc23)cc1 | -6.5 | 72.7* | -9.5 | 7.5 | 16.1 | -20.8
Cc1ccc(C(C)C)c(OCc2nn(CC(=O)c3ccc(OC(F)F)cc3)c3[n+]2CCCCC3)c1 | -69.6 | 36.9* | -1.3 | -28.3 | -2.3 | -5.5
COCCN1CCC(CNCc2c(C(=O)N3CCCCC3)nc3c(C)cccn23)C1 (stereo unspecified) | -21.6 | 4.8 | 62.1* | 9.3 | 27.7* | 1.7
